Source: ChEMBL document CHEMBL2062375, “Discovery of an orally efficacious inhibitor of anaplastic lymphoma kinase” (J Med Chem, 2012)
Calls of active or inactive are those of the source. No cut-off for these calls is given here.

How the values were obtained:
[1] = AUC in CD-1 mouse at 10 mg/kg, po; format: ADME, organism-based; design: dose 10 mg/kg, route oral; settings: plasma
Summary of the method: (§1)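 Mouse PK. IV via the lateral tail vein in 3% DMSO/30% Solutol/67% PBS, or oral gavage in 100% PEG400, 100 μL dose volume, after an overnight fast. Trunk blood was taken from three mice per time point over 6 h. Plasma was acetonitrile-precipitated and analysed by LC-MS/MS. Parameters were derived noncompartmentally.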

Rattus norvegicus = experiment: Ratio of Cmax at 10 mg/kg, po to Cmax at 100 mg/kg, po in rat; format: ADME, organism-based; settings: in vivo
Summary of the method: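 Oral dose-escalation PK study in rats at 10, 30, 55 and 100 mg/kg. […] The ratio compares the 10 mg/kg value with the 100 mg/kg value.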

[2] = molecular target: Ribosomal protein S6 kinase alpha-6 (Homo sapiens, UniProt Q9UK32); experiment: Inhibition of human Rsk4
Summary of the method: (§2)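 Millipore KinaseProfiler activity assays on a 259-kinase panel; kinases inhibited by ≥90% at 1 μM then taken to full IC50 determination.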

[3] = molecular target: NUAK family SNF1-like kinase 1 (Homo sapiens) (UniProt O60285); settings: 1 uM
Sequence of NUAK family SNF1-like kinase 1 (Homo sapiens) (O60285 whole entry): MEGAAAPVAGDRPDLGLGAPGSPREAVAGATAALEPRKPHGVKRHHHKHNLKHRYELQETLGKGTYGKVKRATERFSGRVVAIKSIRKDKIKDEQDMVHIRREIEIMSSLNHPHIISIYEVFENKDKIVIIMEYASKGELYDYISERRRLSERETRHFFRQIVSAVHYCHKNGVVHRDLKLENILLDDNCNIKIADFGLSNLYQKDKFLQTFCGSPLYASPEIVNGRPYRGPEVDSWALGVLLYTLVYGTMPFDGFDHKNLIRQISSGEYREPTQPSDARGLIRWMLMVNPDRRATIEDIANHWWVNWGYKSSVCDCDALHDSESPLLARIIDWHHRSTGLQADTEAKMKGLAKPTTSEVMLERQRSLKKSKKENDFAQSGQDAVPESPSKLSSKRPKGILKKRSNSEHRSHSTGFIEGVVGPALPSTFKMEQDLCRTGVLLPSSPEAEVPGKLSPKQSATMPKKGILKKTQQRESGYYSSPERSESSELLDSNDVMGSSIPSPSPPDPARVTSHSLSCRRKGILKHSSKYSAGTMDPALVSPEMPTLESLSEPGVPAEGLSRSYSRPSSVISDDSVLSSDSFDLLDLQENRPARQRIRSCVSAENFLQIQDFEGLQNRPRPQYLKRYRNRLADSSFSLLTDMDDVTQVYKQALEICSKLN

[4] = Plasma concentration in SCID/beige mouse xenografted with human KARPAS299 cells expressing NPM-ALK at 10 mg/kg, po bid after 2 hrs post last dose by LC-MS/MS analysis; format: ADME, organism-based, KARPAS-299; design: dose 10 mg/kg, route oral
Summary of the method: (§3)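 Female SCID/beige mice (6–8 weeks), Karpas-299 cells implanted sc in left flank; at ~600 mm³ randomized (8–10/group), dosed orally in PEG400, 100 μL, b.i.d. for 12 days. Body weight every 2–3 days; plasma and tumor sampled 2 h after final dose, drug by LCMS/MS; Mann–Whitney rank sum statistics.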

[5] = molecular target: T1, Ribosomal protein S6 kinase alpha-3 (Homo sapiens, UniProt P51812); settings: 1 uM
T1 sequence (P51812 whole entry): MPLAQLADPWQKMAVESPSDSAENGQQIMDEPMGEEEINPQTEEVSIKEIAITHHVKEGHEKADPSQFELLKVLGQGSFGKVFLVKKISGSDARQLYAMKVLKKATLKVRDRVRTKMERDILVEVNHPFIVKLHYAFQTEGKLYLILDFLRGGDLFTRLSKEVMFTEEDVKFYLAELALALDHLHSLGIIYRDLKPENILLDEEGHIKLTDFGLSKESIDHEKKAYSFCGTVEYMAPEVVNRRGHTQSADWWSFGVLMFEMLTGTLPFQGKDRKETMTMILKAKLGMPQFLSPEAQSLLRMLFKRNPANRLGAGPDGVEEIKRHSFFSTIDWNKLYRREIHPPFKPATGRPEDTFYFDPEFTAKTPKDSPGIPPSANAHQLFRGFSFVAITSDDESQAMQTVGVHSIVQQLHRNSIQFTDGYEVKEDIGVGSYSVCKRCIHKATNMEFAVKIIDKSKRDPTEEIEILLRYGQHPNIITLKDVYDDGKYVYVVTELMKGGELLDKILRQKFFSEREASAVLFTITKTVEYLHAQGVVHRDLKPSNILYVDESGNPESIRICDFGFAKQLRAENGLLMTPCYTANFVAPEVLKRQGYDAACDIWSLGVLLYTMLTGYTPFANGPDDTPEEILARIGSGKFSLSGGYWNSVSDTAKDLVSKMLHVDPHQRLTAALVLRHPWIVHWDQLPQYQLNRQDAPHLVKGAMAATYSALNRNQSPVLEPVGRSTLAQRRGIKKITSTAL

[6] = AUC in Beagle dog at 1 mg/kg, iv; format: ADME, organism-based, Canis lupus familiaris; design: dose 1 mg/kg, route intravenous; settings: plasma
Summary of the method: (§4)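 Dog and monkey PK. IV 0.5 mL/kg in 40% HPβCD via the saphenous vein. Oral dosing was 1 mL/kg by gavage in dogs and 2 mL/kg by nasogastric tube in monkeys, after an overnight fast. Serial femoral-vein blood was taken into heparin over 24 h. Plasma was acetonitrile-precipitated and analysed by LC-MS/MS. Parameters were noncompartmental, n = 3, mean ± SEM.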

[7] = AUC in cynomolgus monkey at 10 mg/kg, po; format: ADME, organism-based, Macaca fascicularis; design: dose 10 mg/kg, route oral; settings: plasma; summary of the method: as §4
[8] = AUC in CD-1 mouse at 1 mg/kg, iv; format: ADME, organism-based; design: dose 1 mg/kg, route intravenous; settings: plasma; summary of the method: as §1
[9] = molecular target: Vascular endothelial growth factor receptor 3 (Homo sapiens, UniProt P35916); settings: 1 uM
Sequence of Vascular endothelial growth factor receptor 3 (P35916 whole entry): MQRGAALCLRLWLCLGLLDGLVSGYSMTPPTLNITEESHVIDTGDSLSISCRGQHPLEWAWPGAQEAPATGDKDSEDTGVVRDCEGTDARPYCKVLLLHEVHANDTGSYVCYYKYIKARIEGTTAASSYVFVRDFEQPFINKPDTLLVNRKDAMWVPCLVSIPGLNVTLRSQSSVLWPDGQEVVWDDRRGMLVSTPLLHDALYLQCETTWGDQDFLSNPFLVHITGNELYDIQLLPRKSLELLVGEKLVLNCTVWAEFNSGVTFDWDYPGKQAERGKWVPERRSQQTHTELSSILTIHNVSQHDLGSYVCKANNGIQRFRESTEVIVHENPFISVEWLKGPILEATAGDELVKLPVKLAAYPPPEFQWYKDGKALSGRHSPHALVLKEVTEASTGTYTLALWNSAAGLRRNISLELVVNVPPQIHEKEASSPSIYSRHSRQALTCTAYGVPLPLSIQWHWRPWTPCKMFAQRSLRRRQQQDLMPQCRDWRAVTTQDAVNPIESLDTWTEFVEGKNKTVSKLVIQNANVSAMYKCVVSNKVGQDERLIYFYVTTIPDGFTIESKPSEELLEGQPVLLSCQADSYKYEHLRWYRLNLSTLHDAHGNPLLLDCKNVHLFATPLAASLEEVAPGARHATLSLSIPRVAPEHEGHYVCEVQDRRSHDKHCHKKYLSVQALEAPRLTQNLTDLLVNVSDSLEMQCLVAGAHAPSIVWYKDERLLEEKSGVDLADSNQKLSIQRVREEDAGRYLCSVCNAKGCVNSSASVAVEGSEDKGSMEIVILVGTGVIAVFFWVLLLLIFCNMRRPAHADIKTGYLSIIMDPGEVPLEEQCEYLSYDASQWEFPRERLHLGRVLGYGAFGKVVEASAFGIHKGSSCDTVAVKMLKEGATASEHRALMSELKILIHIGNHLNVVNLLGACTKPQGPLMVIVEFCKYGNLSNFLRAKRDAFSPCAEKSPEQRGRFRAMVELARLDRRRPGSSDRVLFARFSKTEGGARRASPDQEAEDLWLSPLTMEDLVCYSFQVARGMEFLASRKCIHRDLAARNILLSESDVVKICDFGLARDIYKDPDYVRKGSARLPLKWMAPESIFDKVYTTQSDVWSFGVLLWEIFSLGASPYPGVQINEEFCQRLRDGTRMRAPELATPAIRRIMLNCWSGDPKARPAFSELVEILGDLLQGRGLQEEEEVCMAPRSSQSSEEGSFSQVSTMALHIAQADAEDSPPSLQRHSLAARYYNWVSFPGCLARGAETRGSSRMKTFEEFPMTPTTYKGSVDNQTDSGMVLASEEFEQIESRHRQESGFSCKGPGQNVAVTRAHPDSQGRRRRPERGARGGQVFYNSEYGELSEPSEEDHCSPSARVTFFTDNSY

[10] = Plasma concentration in SCID/beige mouse xenografted with human KARPAS299 cells expressing NPM-ALK at 30 mg/kg, po bid after 2 hrs post last dose by LC-MS/MS analysis; format: ADME, organism-based, KARPAS-299; design: dose 30 mg/kg, route oral; summary of the method: as §3
[11] = molecular target: Protein-tyrosine kinase 6 (Homo sapiens, UniProt Q13882); settings: 1 uM
Sequence of Protein-tyrosine kinase 6 (Q13882 whole entry, looked up): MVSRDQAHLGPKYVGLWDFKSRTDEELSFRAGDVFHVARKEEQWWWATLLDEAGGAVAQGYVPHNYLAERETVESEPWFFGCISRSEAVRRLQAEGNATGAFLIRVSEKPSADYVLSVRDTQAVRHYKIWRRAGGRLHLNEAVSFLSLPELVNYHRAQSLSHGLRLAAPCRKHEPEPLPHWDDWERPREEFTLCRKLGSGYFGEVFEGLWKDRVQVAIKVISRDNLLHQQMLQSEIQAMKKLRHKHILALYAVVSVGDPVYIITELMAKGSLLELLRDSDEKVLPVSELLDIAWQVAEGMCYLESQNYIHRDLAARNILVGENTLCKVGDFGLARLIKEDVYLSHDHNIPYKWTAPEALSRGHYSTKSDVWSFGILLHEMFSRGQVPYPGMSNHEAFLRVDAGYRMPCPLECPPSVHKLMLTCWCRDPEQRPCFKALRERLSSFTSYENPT

KARPAS-299 = experiment: Antitumor activity against human KARPAS299 cells expressing NPM-ALK xenografted in SCID mouse assessed as tumor regression at 30 mg/kg, po bid for 12 days; format: functional, organism-based; design: dose 30 mg/kg
Summary of the method: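 Female SCID/beige mice, 6–8 weeks old, implanted sc in the left flank with exponentially growing Karpas-299 cells. At about 600 mm³ tumours, mice were randomized (8–10/group) and given PEG400 vehicle or compound orally b.i.d., 100 μL, for 12 days. Tumour volume (0.5236LW(L+W)/2) and body weight were recorded every 2–3 days; Mann–Whitney test. Plasma and tumour levels were measured by LC-MS/MS 2 h after the final dose, mean ± SEM.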

[12] = molecular target: T1, Ribosomal protein S6 kinase alpha-3; experiment: Inhibition of human Rsk2; summary of the method: as §2
Focal adhesion kinase 1 = Focal adhesion kinase 1 (Homo sapiens, UniProt Q05397); settings: 1 uM
Sequence of Focal adhesion kinase 1 (Q05397 2-1052 limits assumed): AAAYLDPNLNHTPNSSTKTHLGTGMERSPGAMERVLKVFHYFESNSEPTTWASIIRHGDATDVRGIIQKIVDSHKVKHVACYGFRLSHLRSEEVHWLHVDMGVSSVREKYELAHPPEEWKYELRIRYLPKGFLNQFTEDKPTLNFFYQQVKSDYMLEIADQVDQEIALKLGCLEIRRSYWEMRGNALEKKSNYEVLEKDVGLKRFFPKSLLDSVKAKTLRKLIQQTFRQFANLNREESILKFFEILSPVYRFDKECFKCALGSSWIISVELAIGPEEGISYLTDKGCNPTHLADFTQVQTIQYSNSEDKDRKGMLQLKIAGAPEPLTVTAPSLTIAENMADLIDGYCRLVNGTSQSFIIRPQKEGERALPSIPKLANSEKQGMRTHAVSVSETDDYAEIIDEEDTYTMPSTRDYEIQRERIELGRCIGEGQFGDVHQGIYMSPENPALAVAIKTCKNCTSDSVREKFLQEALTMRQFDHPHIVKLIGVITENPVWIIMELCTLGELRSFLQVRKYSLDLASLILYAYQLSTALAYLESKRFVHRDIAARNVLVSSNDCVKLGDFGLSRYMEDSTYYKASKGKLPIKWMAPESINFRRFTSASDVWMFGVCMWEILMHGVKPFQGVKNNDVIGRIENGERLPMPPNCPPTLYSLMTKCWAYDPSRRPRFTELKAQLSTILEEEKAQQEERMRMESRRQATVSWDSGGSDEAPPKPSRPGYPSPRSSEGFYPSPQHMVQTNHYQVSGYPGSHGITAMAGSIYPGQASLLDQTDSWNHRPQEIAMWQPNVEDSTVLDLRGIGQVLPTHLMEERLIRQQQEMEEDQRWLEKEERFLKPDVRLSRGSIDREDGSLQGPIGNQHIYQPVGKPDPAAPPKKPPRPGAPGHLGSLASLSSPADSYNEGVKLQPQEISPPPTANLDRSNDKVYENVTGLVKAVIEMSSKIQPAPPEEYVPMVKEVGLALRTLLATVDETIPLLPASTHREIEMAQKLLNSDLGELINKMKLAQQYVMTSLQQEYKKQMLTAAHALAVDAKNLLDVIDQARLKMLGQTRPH

[13] = molecular target: Mitogen-activated protein kinase kinase kinase kinase 2 (Homo sapiens, UniProt Q12851); experiment: Inhibition of human GCK; summary of the method: as §2
[14] = Tmax in SCID mouse at 10 mg/kg, po; format: ADME, organism-based; design: dose 10 mg/kg, route oral; settings: in vivo
Summary of the method: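 Mouse oral PK: overnight fast, gavage of 100 μL in 100% PEG400; trunk blood from three mice per time point over 6 h; plasma acetonitrile-precipitated and analysed by LCMS/MS, noncompartmental parameters.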

[15] = Plasma concentration in SCID mouse xenografted with human KARPAS299 cells expressing NPM-ALK at 30 mg/kg, po after 12 hrs by LC-MS/MS analysis; format: ADME, organism-based, KARPAS-299; design: dose 30 mg/kg, route oral
Summary of the method: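 Pharmacodynamic study: SCID mice bearing subcutaneous Karpas-299 xenografts given single 30 mg/kg oral dose; plasma drug levels measured by LCMS/MS, reported as mean ± SEM.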

[16] = Tmax in Beagle dog at 10 mg/kg, po; format: ADME, organism-based, Canis lupus familiaris; design: dose 10 mg/kg, route oral; settings: in vivo
Summary of the method: (§5)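 PK: overnight-fasted animals. Rat oral gavage 5 mL/kg in 40% HPβCD, serial tail-vein blood over 6 h. Dog oral gavage 1 mL/kg, monkey nasogastric 2 mL/kg, femoral-vein blood over 24 h. Plasma protein-precipitated with acetonitrile, LCMS/MS with internal standard; noncompartmental analysis, individual animals n = 3, mean ± SEM.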

[17] = Cmax in rat at 10 mg/kg, po; format: ADME, organism-based; design: dose 10 mg/kg, route oral; settings: in vivo
Summary of the method: (§6)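 Rat oral dose escalation at 10, 30, 55 and 100 mg/kg. Gavage at 5 mL/kg in 40% HPβCD after an overnight fast. Serial tail-vein blood was drawn into heparinized tubes. Plasma was protein-precipitated with acetonitrile and assayed by LC-MS/MS. Cmax and AUC0–12 were derived noncompartmentally; n = 2 at 10 mg/kg.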

[18] = Half life in Beagle dog at 1 mg/kg, iv; format: ADME, organism-based, Canis lupus familiaris; design: dose 1 mg/kg, route intravenous; settings: in vivo; summary of the method: as §4
Activated CDC42 kinase 1 [19] = molecular target: T2, Activated CDC42 kinase 1 (Homo sapiens, UniProt Q07912); experiment: Inhibition of human ACK1
[20] = Half life in Beagle dog at 10 mg/kg, po; format: ADME, organism-based, Canis lupus familiaris; design: dose 10 mg/kg, route oral; settings: in vivo; summary of the method: as §4
[21] = Plasma clearance in Beagle dog at 1 mg/kg, iv; format: ADME, organism-based, Canis lupus familiaris; design: dose 1 mg/kg, route intravenous
Summary of the method: (§7)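 IV PK: rats via lateral tail vein (1 mL/kg; 3% DMSO/30% Solutol/67% PBS), serial tail-vein blood over 6 h. Dogs and monkeys via saphenous vein (0.5 mL/kg in 40% HPβCD), femoral-vein blood over 24 h. Acetonitrile protein precipitation, LCMS/MS; noncompartmental parameters from individual animals, n = 3, mean ± SEM.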

[22] = molecular target: ALK tyrosine kinase receptor (Homo sapiens, UniProt Q9UM73); experiment: Inhibition of human ALK cytoplasmic domain expressed in baculovirus using GST-PLCgamma as substrate preincubated for 15 mins before substrate addition measured after 1 hr by time resolved fluorescence assay
[23] = molecular target: Ribosomal protein S6 kinase alpha-2 (Homo sapiens, UniProt Q15349); experiment: Inhibition of human Rsk3; summary of the method: as §2
Sequence of Ribosomal protein S6 kinase alpha-2 (Q15349 whole entry): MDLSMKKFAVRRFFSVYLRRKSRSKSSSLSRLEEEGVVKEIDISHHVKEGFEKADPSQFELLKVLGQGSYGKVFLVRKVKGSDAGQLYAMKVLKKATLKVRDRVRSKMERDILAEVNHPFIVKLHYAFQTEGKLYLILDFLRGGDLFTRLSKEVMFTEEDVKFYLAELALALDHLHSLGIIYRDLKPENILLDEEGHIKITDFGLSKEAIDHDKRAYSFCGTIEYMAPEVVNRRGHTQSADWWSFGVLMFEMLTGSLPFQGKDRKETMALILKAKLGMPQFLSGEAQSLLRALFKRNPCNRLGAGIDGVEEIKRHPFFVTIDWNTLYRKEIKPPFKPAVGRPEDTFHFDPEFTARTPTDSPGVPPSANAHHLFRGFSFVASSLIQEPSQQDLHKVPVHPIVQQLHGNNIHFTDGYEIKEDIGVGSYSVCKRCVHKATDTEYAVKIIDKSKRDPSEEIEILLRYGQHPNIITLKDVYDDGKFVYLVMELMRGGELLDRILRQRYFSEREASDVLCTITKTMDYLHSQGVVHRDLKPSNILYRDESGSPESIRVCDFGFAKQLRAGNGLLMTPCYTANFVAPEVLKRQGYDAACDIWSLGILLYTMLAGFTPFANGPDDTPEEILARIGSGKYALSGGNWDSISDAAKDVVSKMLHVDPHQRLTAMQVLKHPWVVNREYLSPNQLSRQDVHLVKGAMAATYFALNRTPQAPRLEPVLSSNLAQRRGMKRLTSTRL

[24] = Volume of distribution in Beagle dog at 1 mg/kg, iv; format: ADME, organism-based, Canis lupus familiaris; design: dose 1 mg/kg, route intravenous; settings: in vivo; summary of the method: as §7
[25] = Oral bioavailability in Beagle dog at 10 mg/kg; format: ADME, organism-based, Canis lupus familiaris; settings: in vivo; summary of the method: as §5
[26] = AUC (0 to 12 hrs) in rat 100 mg/kg, po; format: ADME, organism-based; design: time < 12 hr, dose 100 mg/kg, route oral; settings: plasma; summary of the method: as §6
Activated CDC42 kinase 1 [27] = molecular target: T2, Activated CDC42 kinase 1; settings: 1 uM

`COc1c(Nc2ncc(Cl)c(N[C@H]3[C@@H](C(N)=O)[C@@H]4C=C[C@H]3C4)n2)ccc2c1CC[C@@H](N1CCOCC1)CC2` gave an AUC [1] of 2990 ng·h/mL, a Ratio (Rattus norvegicus) of 9 and an IC50 [2] of 0.019 µM. The inhibition [3] was greater than 90%, the concentration at 2 h [4] was 1960 ng/mL and the inhibition [5] was greater than 90%. The AUC [6] was 409 ng·h/mL, the AUC [7] was 954 ng·h/mL and the AUC [8] was 584 ng·h/mL. It also gave an inhibition [9] greater than 90%, a concentration at 2 h [10] of 4270 ng/mL and an inhibition [11] greater than 90%. For the same compound, the Activity (KARPAS-299) was “Active”, the IC50 [12] was 0.013 µM and the inhibition (Focal adhesion kinase 1) was greater than 90%. For the same compound, the IC50 [13] was 0.06 µM, the Tmax [14] was 1 h and the concentration at 12 h [15] was 1570 ng/mL. It also gave a Tmax [16] of 0.8 h, a Cmax [17] of 349 ng/mL and a half-life [18] of 2.4 h. The IC50 (Activated CDC42 kinase 1 [19]) was 0.041 µM, the half-life [20] was 3.3 h and the clearance [21] was 40 mL/min/kg. For the same compound, the IC50 [22] was 0.0019 µM, the IC50 [23] was 0.007 µM and the Vd [24] was 8.2 L/kg. For the same compound, the bioavailability [25] was 52%, the AUC(0-t) at 12 h [26] was 38200 ng·h/mL and the inhibition (Activated CDC42 kinase 1 [27]) was greater than 90%.
